We go through 21 compounds from ChEMBL document CHEMBL2034814, “Synthesis and evaluation of γ-lactam analogs of PGE₂ as EP4 and EP2/EP4 agonists” (Bioorg Med Chem, 2012).

Test [1] addresses Prostaglandin E2 receptor EP2 subtype (Mus musculus, UniProt Q62053). The experiment in a line: Displacement of [3H]PGE2 from mouse EP2 receptor expressed in CHO cells after 60 mins by scintillation counting. Type of test: cell-based. For orientation: In a radioligand displacement assay an active substance lowers the binding of a labelled ligand.
For test [2], the target named is Prostaglandin E2 receptor EP2 subtype (Rattus norvegicus, UniProt Q62928). The experiment in a line: Agonist activity at rat EP2 receptor expressed in CHO cells assessed as cAMP production after 10 mins by radioimmunoassay. Type of test: functional, cell-based. In outline: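 CHO cells expressing rat EP2 receptor, seeded 1 × 10^5 cells/well and grown 2 days; washed, incubated 10 min at 37 °C in MEM with 2 µM diclofenac, then preincubated 10 min in assay medium with 1% BSA. Compound added, 10 min at 37 °C, stopped with ice-cold 10% trichloroacetic acid; cAMP measured by radioimmunoassay.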
Prostaglandin E2 receptor EP2 subtype (Rattus norvegicus, UniProt Q62928), sequence (Q62928 whole entry): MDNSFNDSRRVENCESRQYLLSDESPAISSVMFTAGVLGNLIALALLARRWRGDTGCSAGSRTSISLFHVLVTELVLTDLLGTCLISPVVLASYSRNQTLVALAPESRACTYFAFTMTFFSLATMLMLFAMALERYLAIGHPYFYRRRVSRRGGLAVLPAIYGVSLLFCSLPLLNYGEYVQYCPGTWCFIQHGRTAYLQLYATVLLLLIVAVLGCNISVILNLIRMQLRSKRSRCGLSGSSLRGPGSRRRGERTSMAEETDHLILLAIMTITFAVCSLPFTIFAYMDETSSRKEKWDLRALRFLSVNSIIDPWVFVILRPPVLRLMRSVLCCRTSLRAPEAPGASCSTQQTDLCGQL
In general terms: cAMP levels reflect the balance of adenylyl cyclase and phosphodiesterase activity.

The target in test [3] is T1, Prostaglandin E2 receptor EP1 subtype (Mus musculus, UniProt P35375).
T1 sequence (P35375 whole entry): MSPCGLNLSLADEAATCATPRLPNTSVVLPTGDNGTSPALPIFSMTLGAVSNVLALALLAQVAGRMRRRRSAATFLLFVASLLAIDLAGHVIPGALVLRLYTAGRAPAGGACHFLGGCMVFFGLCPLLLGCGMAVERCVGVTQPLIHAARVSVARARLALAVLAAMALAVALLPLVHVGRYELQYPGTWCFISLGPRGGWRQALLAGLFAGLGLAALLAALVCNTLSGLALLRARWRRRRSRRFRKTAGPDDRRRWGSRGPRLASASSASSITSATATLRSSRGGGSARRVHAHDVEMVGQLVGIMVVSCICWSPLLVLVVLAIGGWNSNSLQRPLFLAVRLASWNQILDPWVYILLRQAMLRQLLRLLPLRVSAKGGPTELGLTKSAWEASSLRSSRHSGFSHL
The experiment in a line: Displacement of [3H]PGE2 from mouse EP1 receptor expressed in CHO cells after 20 mins by scintillation counting. In kind it is cell-based.

In test [4] the target is T2, Prostaglandin E2 receptor EP3 subtype (Mus musculus, UniProt P30557).
T2 sequence (P30557 whole entry): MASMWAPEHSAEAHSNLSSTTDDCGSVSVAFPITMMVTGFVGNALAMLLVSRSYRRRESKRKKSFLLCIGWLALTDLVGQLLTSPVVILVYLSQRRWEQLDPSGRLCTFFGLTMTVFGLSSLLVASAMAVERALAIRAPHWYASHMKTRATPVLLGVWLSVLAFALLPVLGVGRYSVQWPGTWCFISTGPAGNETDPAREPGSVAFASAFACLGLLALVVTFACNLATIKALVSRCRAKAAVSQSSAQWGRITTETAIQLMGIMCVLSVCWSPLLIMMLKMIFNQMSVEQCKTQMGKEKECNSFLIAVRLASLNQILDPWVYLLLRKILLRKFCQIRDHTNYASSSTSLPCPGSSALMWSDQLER
The experiment in a line: Displacement of [3H]PGE2 from mouse EP3 receptor expressed in CHO cells after 60 mins by scintillation counting. Type of test: cell-based.

For test [5], the target named is Prostaglandin E2 receptor EP4 subtype (Mus musculus, UniProt P32240). The experiment in a line: Displacement of [3H]PGE2 from mouse EP4 receptor expressed in CHO cells after 60 mins by scintillation counting. Type of test: cell-based.
Prostaglandin E2 receptor EP4 subtype (Mus musculus, UniProt P32240), sequence (P32240 whole entry): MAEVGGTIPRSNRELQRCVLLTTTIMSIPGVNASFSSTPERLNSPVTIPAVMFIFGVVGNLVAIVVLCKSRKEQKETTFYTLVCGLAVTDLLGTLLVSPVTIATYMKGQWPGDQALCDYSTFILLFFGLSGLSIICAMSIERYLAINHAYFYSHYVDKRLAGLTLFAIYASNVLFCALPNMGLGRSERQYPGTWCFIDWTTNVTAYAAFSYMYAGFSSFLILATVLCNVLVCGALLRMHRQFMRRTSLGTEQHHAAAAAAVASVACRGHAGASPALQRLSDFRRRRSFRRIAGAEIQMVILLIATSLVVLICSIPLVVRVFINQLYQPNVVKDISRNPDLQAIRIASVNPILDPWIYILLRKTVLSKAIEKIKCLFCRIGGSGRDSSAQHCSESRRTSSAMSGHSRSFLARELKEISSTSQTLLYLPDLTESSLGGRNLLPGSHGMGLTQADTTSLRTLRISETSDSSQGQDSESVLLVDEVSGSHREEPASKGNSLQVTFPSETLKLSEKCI
The target in test [6] is Prostaglandin E2 receptor EP4 subtype (Rattus norvegicus, UniProt P43114). The experiment in a line: Agonist activity at rat EP4 receptor expressed in CHO cells assessed as cAMP production after 10 mins by radioimmunoassay. Type of test: functional, cell-based.
Prostaglandin E2 receptor EP4 subtype (Rattus norvegicus, UniProt P43114), sequence (P43114 whole entry): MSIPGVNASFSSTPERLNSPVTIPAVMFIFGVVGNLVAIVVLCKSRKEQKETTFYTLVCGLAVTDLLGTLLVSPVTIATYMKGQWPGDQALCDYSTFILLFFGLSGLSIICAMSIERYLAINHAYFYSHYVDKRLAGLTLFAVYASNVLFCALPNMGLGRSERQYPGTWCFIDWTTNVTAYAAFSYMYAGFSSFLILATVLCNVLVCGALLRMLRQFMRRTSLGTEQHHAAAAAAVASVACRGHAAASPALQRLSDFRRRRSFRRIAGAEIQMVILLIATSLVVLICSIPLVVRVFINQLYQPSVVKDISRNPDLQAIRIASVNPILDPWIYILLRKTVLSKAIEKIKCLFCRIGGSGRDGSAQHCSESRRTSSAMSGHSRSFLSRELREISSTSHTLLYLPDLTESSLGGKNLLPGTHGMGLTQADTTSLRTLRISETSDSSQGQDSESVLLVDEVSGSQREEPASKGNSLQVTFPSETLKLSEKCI

Prostaglandin E2 receptor EP2 subtype (Mus musculus, UniProt Q62053), sequence (Q62053 whole entry): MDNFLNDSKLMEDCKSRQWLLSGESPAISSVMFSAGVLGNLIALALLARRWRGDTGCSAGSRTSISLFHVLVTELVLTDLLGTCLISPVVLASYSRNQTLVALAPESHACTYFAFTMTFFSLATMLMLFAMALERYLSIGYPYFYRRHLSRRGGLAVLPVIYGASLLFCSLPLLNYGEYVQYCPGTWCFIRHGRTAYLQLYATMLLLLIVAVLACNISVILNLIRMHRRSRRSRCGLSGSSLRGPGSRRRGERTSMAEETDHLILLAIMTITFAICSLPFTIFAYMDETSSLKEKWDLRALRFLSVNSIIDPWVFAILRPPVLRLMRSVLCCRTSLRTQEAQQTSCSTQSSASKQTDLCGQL

On to `Cc1cc(C)c2oc(-c3cccc(C[C@H](O)/C=C/[C@H]4CCC(=O)N4CCSc4nc(C(=O)O)cs4)c3)nc2c1`, for which the inhibition constant (Ki) (in general, a dissociation constant, usually derived from enzyme kinetics or from competition with a known ligand) was 24 nM in test [1], 3.2 µM in test [3], > 10 µM in test [4] and 0.15 nM in test [5]. Besides, the concentration giving a half-maximal response (EC50) (in general, the concentration at which the effect is half-maximal) is > 10 µM in test [2] and 7.7 nM in test [6].
With `Cc1ccc(-c2cccc(C[C@H](O)/C=C/[C@H]3CCC(=O)N3CCSc3nc(C(=O)O)cs3)c2)c(C)c1`, the inhibition constant Ki in test [1] is 23 nM; in test [3] it was 2.4 µM; in test [4], > 10 µM; in test [5], 3.5 nM. Besides, the results for the EC50 in test [2] and in test [6] were > 10 µM and 160 nM, respectively.
On to `O=C(O)CCCSCCN1C(=O)CC[C@@H]1/C=C/[C@@H](O)Cc1cccc(-c2ccccn2)c1`, for which the inhibitory constant (Ki) was 6100 nM in test [1], > 10 µM in test [3], > 10 µM in test [4] and 4.8 nM in test [5]. For the same compound, the 50% effective concentration (EC50) in test [6] came out at 86 nM.
As for `O=C(O)CCCSCCN1C(=O)CC[C@@H]1/C=C/[C@@H](O)Cc1cccc(-c2nc3ccccc3s2)c1`, the Ki was 720 nM in test [1], > 10 µM in test [3], > 10 µM in test [4] and 0.36 nM in test [5]. The concentration giving a half-maximal response (EC50) in test [6] is 3.2 nM.
For `O=C(O)c1csc(SCCN2C(=O)CC[C@@H]2/C=C/[C@@H](O)Cc2cccc(-c3nc4ccccc4o3)c2)n1`, the inhibition constant Ki in test [1] is 28 nM; in test [3], > 10 µM; in test [4], > 10 µM; in test [5] it was 0.12 nM. Moreover, the EC50 was determined as 1.6 µM in test [2] and 2.2 nM in test [6].
As to `O=C(O)c1csc(SCCN2C(=O)CC[C@@H]2/C=C/[C@@H](O)Cc2cccc(-c3nc4ccccc4s3)c2)n1`, the Ki is 15 nM in test [1], 8 µM in test [3], > 10 µM in test [4] and 0.19 nM in test [5]. The EC50 in test [2] is 2.7 µM; in test [6] it was 13 nM.
Consider `Cc1ccc(-c2cccc(C[C@H](O)/C=C/[C@H]3CCC(=O)N3CCSc3nc(C(=O)O)cs3)c2)cc1`, for which the Ki in test [1] is 2 nM; in test [3], 6.1 µM; in test [4], > 10 µM; in test [5] it was 0.43 nM. For the same compound, the half-maximal effective concentration (EC50) in test [2] was 0.38 µM; in test [6], 15 nM.
`O=C(O)CCCSCCN1C(=O)CC[C@@H]1/C=C/[C@@H](O)Cc1cccc(OCc2ccncc2)c1`: the Ki in test [1] is > 10000 nM; in test [3], > 10 µM; in test [4], > 10 µM; in test [5], 28 nM. Moreover, the EC50 in test [6] was found to be 46 nM.
`Cc1ccc(-c2cccc(C[C@H](O)/C=C/[C@H]3CCC(=O)N3CCSc3nc(C(=O)O)cs3)c2)cc1C`: the Ki in test [1] is 1.5 nM; in test [3], 2.5 µM; in test [4] it was > 10 µM; in test [5], 0.35 nM. In addition, the results for the EC50 in test [2] and in test [6] were 1.4 µM and 21 nM, respectively.
Regarding `Cc1cccc2oc(-c3cccc(C[C@H](O)/C=C/[C@H]4CCC(=O)N4CCSc4nc(C(=O)O)cs4)c3)nc12`, the inhibitory constant (Ki) in test [1] is 22 nM; in test [3], 7.7 µM; in test [4] it was > 10 µM; in test [5], 0.21 nM. The results for the EC50 in test [2] and in test [6] were 8.5 µM and 28 nM, respectively.
Regarding `O=C(O)CCCSCCN1C(=O)CC[C@@H]1/C=C/[C@@H](O)Cc1cccc(-c2nc3ccccc3o2)c1`, the Ki was 1700 nM in test [1], 5 µM in test [3], > 10 µM in test [4] and 0.2 nM in test [5]. In test [6], the EC50 came out at 13 nM.
For `O=C(O)CCCSCCN1C(=O)CC[C@@H]1/C=C/[C@@H](O)Cc1cccc(-c2ccc3[nH]ccc3c2)c1` the same measures were 3500 nM, > 10 µM, > 10 µM, 0.28 nM and 85 nM.
For the compound `O=C(O)c1csc(SCCN2C(=O)CC[C@@H]2/C=C/[C@@H](O)Cc2cccc(-c3nc4cc(Cl)ccc4s3)c2)n1`, the inhibition constant (Ki) was 22 nM in test [1], 0.68 µM in test [3], > 10 µM in test [4] and 0.25 nM in test [5]. The EC50 in test [2] was > 10 µM; in test [6] it was 9.7 nM.
As for `COc1ccc(-c2cccc(C[C@H](O)/C=C/[C@H]3CCC(=O)N3CCSc3nc(C(=O)O)cs3)c2)cc1`, the Ki in test [1] was 9.2 nM; in test [3], 5.4 µM; in test [4], > 10 µM; in test [5], 1.7 nM. Further, the values for the EC50 in test [2] and in test [6] were 4.6 µM and 15 nM, respectively.
As for `O=C(O)CCCSCCN1C(=O)CC[C@@H]1/C=C/[C@@H](O)Cc1cccc(OCc2cccnc2)c1`, the Ki in test [1] is > 10000 nM; in test [3] it was > 10 µM; in test [4], > 10 µM; in test [5] it was 4.7 nM. Moreover, the EC50 in test [6] is 19 nM.
Regarding `Cc1cccc(C[C@H](O)/C=C/[C@H]2CCC(=O)N2CCSCCCC(=O)O)c1`, in test [6], the EC50 amounted to 5.7 nM.
For the compound `O=C(O)CCCSCCN1C(=O)CC[C@@H]1/C=C/[C@@H](O)Cc1cccc(OCc2ccccn2)c1`, the Ki in test [1] is > 10000 nM; in test [3], > 10 µM; in test [4], > 10 µM; in test [5], 0.89 nM. Further, in test [6], the EC50 amounted to 0.61 nM.
On to `O=C(O)CCCSCCN1C(=O)CC[C@@H]1/C=C/[C@@H](O)Cc1cccc(-c2ccc3ccccc3c2)c1`, for which the inhibitory constant (Ki) in test [1] is 2100 nM; in test [3], > 10 µM; in test [4], > 10 µM; in test [5] it was 0.6 nM. The 50% effective concentration (EC50) in test [6] came to 96 nM.
As to `O=C(O)CCCSCCN1C(=O)CC[C@@H]1/C=C/[C@@H](O)Cc1cccc(N2Cc3ccccc3C2)c1`, the inhibition constant (Ki) was > 10000 nM in test [1], 7.1 µM in test [3], > 10 µM in test [4] and 4.4 nM in test [5]. Moreover, the EC50 in test [6] came out at 28 nM.
For `O=C(O)CCCSCCN1C(=O)CC[C@@H]1/C=C/[C@@H](O)Cc1cccc(-c2ccccc2)c1` the same measures were > 10000 nM, > 10 µM, > 10 µM, 1.1 nM and 52 nM.
Take `O=C(O)c1csc(SCCN2C(=O)CC[C@@H]2/C=C/[C@@H](O)Cc2cccc(-c3nc4cc(Cl)ccc4o3)c2)n1`: the Ki is 67 nM in test [1], 0.65 µM in test [3], > 10 µM in test [4] and 0.2 nM in test [5]. In addition, the 50% effective concentration (EC50) in test [2] was > 10 µM; in test [6], 4.9 nM.
